Laboratory results reported in ChEMBL document CHEMBL3352765, “Synthesis and evaluation of the cytotoxic activity of 1,2-furanonaphthoquinones tethered to 1,2,3-1H-triazoles in myeloid and lymphoid leukemia cell lines” (Eur J Med Chem, 2014).
Structures can show the parent of a compound that is named as a salt.

Experiments:
[1] = Induction of hemolysis in lamb blood erythrocytes at 1000 uM incubated for 10 mins by microplate reader method; type: cell-based, Ovis aries, Erythrocyte; conditions: sheep, read-out: Activity
Summary of the method: (§1)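 Fresh lamb erythrocytes were collected by centrifugation at 1500 rpm for 15 min and washed three times in PBS with 10 mM glucose, pH 7.4. They were used at 4 × 10⁸/well in triplicate, with compounds at a final 1000 µM and retests at 200 µM. After centrifugation at 13,000 rpm for 15 min, supernatant absorbance was read at 540 nm. Results are given as % of complete hemolysis from water osmotic shock.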

[2] = system: MOLT-4; assay: Cytotoxicity against human MOLT4 cells after 48 hrs by Alamar blue assay; type: functional, cell-based; conditions: MOLT-4, 48 h
Summary of the method: (§2)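 Cells seeded at 2.5 × 10⁴/well and exposed to compounds for 48 h in total. AlamarBlue was added before the end of the 48 h (CCRF-CEM 2 h, MOLT-4 6 h). Resorufin fluorescence was read at ex 560/em 590 nm. Triplicate wells at six or seven concentrations. Controls were cells with medium and up to 1% DMSO. IC50 is the concentration killing 50% of cells.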

[3] = system: CCRF-CEM; assay: Cytotoxicity against human CCRF-CEM cells after 48 hrs by Alamar blue assay; type: functional, cell-based; summary of the method: as §2
[4] = Cytotoxicity against human KG1 cells after 48 hrs by Alamar blue assay; type: functional, cell-based; conditions: KG-1, 48 h
Summary of the method: (§3)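 Cells were seeded and exposed to compounds for 48 h in total: K562 at 2.5 × 10⁴/well, KG1 at 5.0 × 10⁴/well. AlamarBlue was added 4 h (K562) or 6 h (KG1) before the end. Fluorescence was read at ex 560/em 590 nm. Triplicate wells at six or seven concentrations. Vehicle controls contained up to 1% DMSO and defined 100% survival. Readout was IC50.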

[5] = system: K562; assay: Cytotoxicity against human K562 cells after 48 hrs by Alamar blue assay; type: functional, cell-based; conditions: K562, 48 h; summary of the method: as §3
[6] = system: PBMC; assay: Cytotoxicity against normal human PBMC assessed as reduction in cell viability at 10 times anti-leukemic IC50 after 48 hrs by Alamar blue assay; type: cell-based
Summary of the method: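 Gradient-isolated donor PBMCs (three donors), 5 × 10⁴/well in RPMI 1640 with 10% inactivated FBS. […] Viability was measured by AlamarBlue with 24 h dye incubation and fluorescence at ex 560/em 590 nm.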

[7] = Induction of hemolysis in lamb blood erythrocytes at 200 uM incubated for 10 mins by microplate reader method; type: cell-based, Ovis aries; conditions: sheep, erythrocyte; summary of the method: as §1
[8] = system: PBMC; assay: Cytotoxicity against normal human PBMC assessed as reduction in cell viability after 48 hrs by Alamar blue assay; type: functional, cell-based
Summary of the method: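 PBMCs were isolated from healthy-donor buffy coats by density gradient centrifugation and seeded at 5.0 × 10⁴/well in RPMI 1640 with 10% inactivated FBS. Exposure was 48 h, with AlamarBlue added for the final 24 h. Fluorescence was read at ex 560/em 590 nm. Triplicate wells at six or seven concentrations. IC50 was derived against vehicle controls.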

[9] = system: PBMC; assay: Cytotoxicity against normal human PBMC assessed as reduction in cell viability at 10 uM after 48 hrs by Alamar blue assay; type: functional
[10] = Cytotoxicity against human lymphocytes; type: cell-based; conditions: Lymphocyte
[11] = system: V79; assay: Cytotoxicity against Chinese hamster V79 cells; type: cell-based; conditions: Cricetulus griseus

Row | SMILES | hemolysis at 10 min, 1000 µM [1] [%] | IC50 [2] [nM] | IC50 [3] [nM] | IC50 [4] [nM] | IC50 [5] [nM] | Activity [6] | Activity [7] | IC50 [8] [nM] | Activity [9] [%] | IC50 [10] [nM] | IC50 [11] [nM]
1 | COc1ccc(-c2cn(C3C4=C(OC3(C)C)c3ccccc3C(=O)C4=O)nn2)cc1 (stereo unspecified) | < 5 | 34500 | 11700 | 76200 | 9060 | > 80% |  |  |  |  | 
2 | CC1(C)OC2=C(C(=O)C(=O)c3ccccc32)C1n1cc(C2=CCCCC2)nn1 (stereo unspecified) | < 5 | 280 | 12600 | 8410 | 1110 | > 80% |  |  |  |  | 
3 | CC1(C)OC2=C(C(=O)C(=O)c3ccccc32)C1n1cc(C2CCCCC2)nn1 (stereo unspecified) | < 5 | 2130 | 1970 | 7620 | 3800 | Non-toxic |  |  |  |  | 
4 | CCCCCc1ccc(-c2cn(C3C4=C(OC3(C)C)c3ccccc3C(=O)C4=O)nn2)cc1 (stereo unspecified) | > 5 | 2620 | 13800 | 3920 | 8030 | > 80% | Non-toxic |  |  |  | 
5 | CCCc1cn(C2C3=C(OC2(C)C)c2ccccc2C(=O)C3=O)nn1 (stereo unspecified) | < 5 | 1470 | 3140 | 1550 | 60900 | > 80% |  |  |  |  | 
6 | CCCCc1cn(C2C3=C(OC2(C)C)c2ccccc2C(=O)C3=O)nn1 (stereo unspecified) | < 5 | 1920 | 3730 | 3790 | 3780 | > 80% |  |  |  |  | 
7 | CCCCCc1cn(C2C3=C(OC2(C)C)c2ccccc2C(=O)C3=O)nn1 (stereo unspecified) | < 5 | 2280 | 27600 | 30000 | 2680 | > 80% |  |  |  |  | 
8 | CCCCCCc1cn(C2C3=C(OC2(C)C)c2ccccc2C(=O)C3=O)nn1 (stereo unspecified) | < 5 | 2170 | 7300 | 5580 |  | > 80% |  |  |  |  | 
9 | CCC(C)(O)c1cn(C2C3=C(OC2(C)C)c2ccccc2C(=O)C3=O)nn1 (stereo unspecified) | < 5 | 1980 | 3570 | 5630 | 1390 | Non-toxic |  |  |  |  | 
10 | CC(C)CC(C)(O)c1cn(C2C3=C(OC2(C)C)c2ccccc2C(=O)C3=O)nn1 (stereo unspecified) | < 5 | 1470 | 1770 | 1320 | 1910 | > 80% |  |  |  |  | 
11 | CC(=O)OCc1cn(C2C3=C(OC2(C)C)c2ccccc2C(=O)C3=O)nn1 (stereo unspecified) | < 5 | 160 | 310 | 9580 | 8350 | > 80% |  |  |  |  | 
12 | CC1(C)OC2=C(C(=O)C(=O)c3ccccc32)C1n1cc(CCl)nn1 (stereo unspecified) | > 5 | 480 | 670 | 980 | 1380 | Non-toxic | Non-toxic |  |  |  | 
13 | CC1(C)OC2=C(C(=O)C(=O)c3ccccc32)C1n1cc(CCCCl)nn1 (stereo unspecified) | < 5 | 50 | 340 | 930 | 2070 | > 80% |  | > 10000 |  |  | 
14 | CC1(C)OC2=C(C(=O)C(=O)c3ccccc32)C1n1cc(C2(O)CCCCC2)nn1 (stereo unspecified) | < 5 | 2580 | 2790 | 4920 | 1530 | > 80% |  |  |  |  | 
15 | CC1(C)OC2=C(C(=O)C(=O)c3ccccc32)C1n1cc(-c2ccccc2)nn1 (stereo unspecified) | < 5 | 750 | 1960 | 12800 | 14400 | Non-toxic |  |  | 30 |  | 
16 | CC(C)(O)c1cn(C2C3=C(OC2(C)C)c2ccccc2C(=O)C3=O)nn1 (stereo unspecified) | < 5 | 2160 | 1730 | 2000 | 2430 | > 80% |  |  |  |  | 
17 | CC1(C)OC2=C(C(=O)C(=O)c3ccccc32)C1n1cc(COC2CCCCO2)nn1 (stereo unspecified) | < 5 | 2040 | 3160 | 5630 | 1840 | > 80% |  |  |  |  | 
18 | CC1(C)OC2=C(C(=O)C(=O)c3ccccc32)C1N=[N+]=[N-] (stereo unspecified) |  | 3640 | 3180 | 6060 | 1580 | > 80% |  |  |  |  | 
19 | CC1(C)OC2=C(C(=O)C(=O)c3ccccc32)C1n1cc(CO)nn1 (stereo unspecified) | < 5 | 1350 | 1530 | 5330 | 1580 | > 80% |  |  |  |  | 
20 | COc1cccc2c1C(=O)c1c(O)c3c(c(O)c1C2=O)C[C@@](O)(C(=O)CO)C[C@@H]3O[C@H]1C[C@H](N)[C@H](O)[C@H](C)O1 [DOXORUBICIN HYDROCHLORIDE] |  | 70 | 150 |  |  | > 80% |  |  |  |  | 
21 | CC1(C)CC2=C(O1)c1ccccc1C(=O)C2=O [NOR-BETA-LAPACHONE] |  | 13600 | 15200 | 17200 | 2280 | > 80% |  |  |  | > 22000 | 13000
